Data set [1] concerns the target T1, cGMP-specific 3',5'-cyclic phosphodiesterase (Homo sapiens, UniProt O76074). Description: Inhibition of recombinant 6His-tagged PDE5A1 catalytic domain (unknown origin) expressed in Escherichia coli using TAMRA-cGMP or FAM-cAMP as substrate incubated for 1.5 hrs by IMAP-FP assay.
The target of data set [2] is T2, Dual specificity calcium/calmodulin-dependent 3',5'-cyclic nucleotide phosphodiesterase 1A (Homo sapiens, UniProt P54750). Put plainly: Inhibition of recombinant full length GST-tagged PDE1A (unknown origin) expressed in baculovirus infected Sf9 insect cells using FAM-cAMP as substrate incubated for 1.5 hrs by IMAP-FP assay. In a few lines: (§1)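 PDE enzymes incubated with compound or vehicle and 50 nM TAMRA-cGMP or FAM-cAMP substrate for 1.5 h at 30 °C. Activity read by IMAP fluorescence polarization. IC50 from 10 concentrations, at least two replicates each, fitted by four-parameter logistic. Dose–response repeated at least twice; mean of at least two experiments.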
T2 sequence (P54750 whole entry): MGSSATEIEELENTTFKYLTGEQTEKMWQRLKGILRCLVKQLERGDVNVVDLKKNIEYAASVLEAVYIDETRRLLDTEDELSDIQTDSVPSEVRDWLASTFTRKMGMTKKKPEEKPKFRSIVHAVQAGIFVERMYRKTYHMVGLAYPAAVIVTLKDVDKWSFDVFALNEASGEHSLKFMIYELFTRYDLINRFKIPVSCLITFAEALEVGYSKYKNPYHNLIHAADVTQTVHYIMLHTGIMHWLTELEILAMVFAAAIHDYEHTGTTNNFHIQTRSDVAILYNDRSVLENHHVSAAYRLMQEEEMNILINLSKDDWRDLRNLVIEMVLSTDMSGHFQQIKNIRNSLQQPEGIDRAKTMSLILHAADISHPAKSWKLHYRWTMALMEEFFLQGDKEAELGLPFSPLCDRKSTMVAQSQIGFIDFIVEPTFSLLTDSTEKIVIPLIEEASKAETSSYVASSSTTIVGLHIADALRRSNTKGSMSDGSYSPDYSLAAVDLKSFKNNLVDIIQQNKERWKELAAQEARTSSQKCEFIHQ

The target in data set [3] is T2, Dual specificity calcium/calmodulin-dependent 3',5'-cyclic nucleotide phosphodiesterase 1A. Put plainly: Inhibition of recombinant full length GST-tagged PDE1A (unknown origin) expressed in baculovirus infected Sf9 insect cells using TAMRA-cGMP as substrate incubated for 1.5 hrs by IMAP-FP assay. The method, boiled down: as §1
Data set [4] deals with cGMP-dependent 3',5'-cyclic phosphodiesterase (Homo sapiens, UniProt O00408). Put plainly: Inhibition of recombinant full length GST-tagged PDE2A (unknown origin) expressed in baculovirus infected Sf9 insect cells using FAM-cAMP as substrate incubated for 1.5 hrs by IMAP-FP assay. In a few lines:
as §1

The target of data set [5] is T3, cGMP-inhibited 3',5'-cyclic phosphodiesterase 3A (Homo sapiens, UniProt Q14432). Put plainly: Inhibition of recombinant GST-tagged PDE3A (669 to end residues) (unknown origin) expressed in baculovirus infected Sf9 insect cells using FAM-cAMP as substrate incubated for 1.5 hrs by IMAP-FP assay. In a few lines: as §1
T3 sequence (Q14432 whole entry): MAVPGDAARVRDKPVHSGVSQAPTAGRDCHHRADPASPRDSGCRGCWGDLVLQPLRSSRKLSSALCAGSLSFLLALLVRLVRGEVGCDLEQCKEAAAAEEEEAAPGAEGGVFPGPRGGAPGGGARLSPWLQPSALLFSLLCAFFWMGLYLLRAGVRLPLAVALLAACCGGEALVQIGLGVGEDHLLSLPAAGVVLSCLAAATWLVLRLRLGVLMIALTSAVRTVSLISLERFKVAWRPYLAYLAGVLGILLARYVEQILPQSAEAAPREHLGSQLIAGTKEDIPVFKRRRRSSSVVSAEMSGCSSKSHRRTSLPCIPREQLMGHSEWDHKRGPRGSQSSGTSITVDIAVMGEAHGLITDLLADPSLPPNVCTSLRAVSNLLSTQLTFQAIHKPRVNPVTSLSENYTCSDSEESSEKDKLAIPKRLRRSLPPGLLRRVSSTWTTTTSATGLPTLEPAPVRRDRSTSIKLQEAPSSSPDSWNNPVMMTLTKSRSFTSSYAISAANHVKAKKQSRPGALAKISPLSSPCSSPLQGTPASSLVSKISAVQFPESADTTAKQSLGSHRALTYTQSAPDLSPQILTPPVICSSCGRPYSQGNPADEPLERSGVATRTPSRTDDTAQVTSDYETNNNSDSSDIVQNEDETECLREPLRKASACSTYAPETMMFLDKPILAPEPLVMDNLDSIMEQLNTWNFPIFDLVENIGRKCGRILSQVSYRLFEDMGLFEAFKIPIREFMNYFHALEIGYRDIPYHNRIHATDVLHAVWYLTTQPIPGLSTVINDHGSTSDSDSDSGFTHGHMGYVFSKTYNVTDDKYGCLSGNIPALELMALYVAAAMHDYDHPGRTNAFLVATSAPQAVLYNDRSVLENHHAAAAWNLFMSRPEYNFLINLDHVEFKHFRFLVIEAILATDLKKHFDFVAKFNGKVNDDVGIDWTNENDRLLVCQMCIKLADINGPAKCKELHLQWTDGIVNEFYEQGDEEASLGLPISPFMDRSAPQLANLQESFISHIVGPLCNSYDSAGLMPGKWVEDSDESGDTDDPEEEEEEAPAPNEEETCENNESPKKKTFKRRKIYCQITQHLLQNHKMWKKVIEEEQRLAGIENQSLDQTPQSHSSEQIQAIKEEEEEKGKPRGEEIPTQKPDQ
Data set [6] deals with T3, cGMP-inhibited 3',5'-cyclic phosphodiesterase 3A. Description: Inhibition of recombinant GST-tagged PDE3A (669 to end residues) (unknown origin) expressed in baculovirus infected Sf9 insect cells using TAMRA-cGMP as substrate incubated for 1.5 hrs by IMAP-FP assay. In a few lines: as §1
The target of data set [7] is High affinity cAMP-specific and IBMX-insensitive 3',5'-cyclic phosphodiesterase 8A (Homo sapiens, UniProt O60658). Description: Inhibition of recombinant GST-tagged full length PDE8A1 (unknown origin) expressed in baculovirus infected Sf9 insect cells using FAM-cAMP as substrate incubated for 1.5 hrs by IMAP-FP assay. In a few lines:
as §1

In data set [8] the target is cAMP and cAMP-inhibited cGMP 3',5'-cyclic phosphodiesterase 10A (Homo sapiens, UniProt Q9Y233). Description: Inhibition of recombinant GST-tagged full length PDE10A2 (unknown origin) expressed in baculovirus infected Sf9 insect cells using FAM-cAMP as substrate incubated for 1.5 hrs by IMAP-FP assay. The method, boiled down:
as §1

Data set [9] addresses Dual 3',5'-cyclic-AMP and -GMP phosphodiesterase 11A (Homo sapiens, UniProt Q9HCR9). Put plainly: Inhibition of recombinant GST-tagged full length PDE11A4 (unknown origin) expressed in baculovirus infected Sf9 insect cells using FAM-cAMP as substrate incubated for 1.5 hrs by IMAP-FP assay. The method, boiled down: as §1
Data set [10] has as its target T1, cGMP-specific 3',5'-cyclic phosphodiesterase. Description: Inhibition of PDE5A in HEK293 cells stably transfected with cGMP biosensor assessed as increase in SNP-induced intracellular cGMP level measured after 90 mins by luminescence assay. It is filed as cell-based.
Data set [11] is described as follows: Elimination rate constant in C57BL/6N mouse at 150 mg/kg, po administered as single dose measured up to 8 hrs by LC-MS/MS analysis. The conditions noted are these: in vivo. It is filed as ADME, organism-based.
The nature of data set [12]: Observed AUC (0 to infinity) in C57BL/6N mouse at 150 mg/kg, po administered as single dose measured up to 8 hrs by LC-MS/MS analysis. Format: ADME, organism-based. Also noted: route oral, dose 150 mg/kg, time <=8. The conditions noted are these: in vivo.
A short description of data set [13]: Observed clearance in C57BL/6N mouse at 150 mg/kg, po administered as single dose measured up to 8 hrs by LC-MS/MS analysis. The conditions noted are these: in vivo. It is filed as ADME, organism-based.
Data set [14] in a line: Toxicity in athymic nude-Foxn1nu mouse assessed as body weight gain at 50 to 150 mg/kg, po bid for 28 days. It is filed as organism-based. The conditions noted are these: in vivo, 672 h, dose 50-150 mg/kg, time 28 day. In a few lines: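 Female athymic nude-Foxn1nu mice, 8–9 weeks, 18–24 g, n=4 per group. Oral gavage at 50, 100 or 150 mg/kg twice daily, or vehicle, for 28 days. Formulation ethanol/water/Maalox (7:3:90, v/v/v). Toxicity signs monitored daily. Body weight recorded daily in week 1, then twice weekly, as percent change from starting weight.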

Data set [15] can be described thus: Toxicity in athymic nude-Foxn1nu mouse assessed as effect on kidney at 50 to 150 mg/kg, po bid for 28 days. Format: organism-based. The conditions noted are these: in vivo, 672 h, dose 50-150 mg/kg, time 28 day.

This note sets out measurements from ChEMBL document CHEMBL4808175 (J Med Chem, 2021).

Chain of cGMP-dependent 3',5'-cyclic phosphodiesterase (O00408 whole entry): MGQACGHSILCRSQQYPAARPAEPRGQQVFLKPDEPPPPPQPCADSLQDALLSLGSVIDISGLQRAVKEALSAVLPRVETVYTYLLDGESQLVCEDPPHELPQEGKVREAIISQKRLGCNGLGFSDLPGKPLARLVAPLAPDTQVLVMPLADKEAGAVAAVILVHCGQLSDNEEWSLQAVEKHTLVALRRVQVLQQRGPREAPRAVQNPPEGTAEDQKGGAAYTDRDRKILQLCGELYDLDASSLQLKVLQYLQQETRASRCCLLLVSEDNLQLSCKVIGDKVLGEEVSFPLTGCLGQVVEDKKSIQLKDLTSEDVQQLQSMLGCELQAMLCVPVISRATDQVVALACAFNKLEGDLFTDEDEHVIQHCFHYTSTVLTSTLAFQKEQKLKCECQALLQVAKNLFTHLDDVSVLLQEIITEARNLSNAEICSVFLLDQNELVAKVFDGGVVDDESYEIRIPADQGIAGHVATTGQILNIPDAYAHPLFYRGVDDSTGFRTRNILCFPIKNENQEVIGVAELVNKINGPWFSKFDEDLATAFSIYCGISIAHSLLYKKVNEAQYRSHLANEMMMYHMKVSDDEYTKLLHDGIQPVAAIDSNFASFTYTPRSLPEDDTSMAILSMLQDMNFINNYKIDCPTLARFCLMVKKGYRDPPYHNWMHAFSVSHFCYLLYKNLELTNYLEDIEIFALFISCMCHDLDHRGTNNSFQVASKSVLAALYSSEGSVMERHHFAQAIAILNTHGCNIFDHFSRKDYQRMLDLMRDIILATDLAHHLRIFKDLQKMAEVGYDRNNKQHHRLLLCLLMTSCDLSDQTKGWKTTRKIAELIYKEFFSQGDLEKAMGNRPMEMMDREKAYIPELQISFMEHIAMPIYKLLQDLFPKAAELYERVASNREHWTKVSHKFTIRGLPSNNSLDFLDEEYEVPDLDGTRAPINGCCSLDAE
Chain of High affinity cAMP-specific and IBMX-insensitive 3',5'-cyclic phosphodiesterase 8A (O60658 whole entry): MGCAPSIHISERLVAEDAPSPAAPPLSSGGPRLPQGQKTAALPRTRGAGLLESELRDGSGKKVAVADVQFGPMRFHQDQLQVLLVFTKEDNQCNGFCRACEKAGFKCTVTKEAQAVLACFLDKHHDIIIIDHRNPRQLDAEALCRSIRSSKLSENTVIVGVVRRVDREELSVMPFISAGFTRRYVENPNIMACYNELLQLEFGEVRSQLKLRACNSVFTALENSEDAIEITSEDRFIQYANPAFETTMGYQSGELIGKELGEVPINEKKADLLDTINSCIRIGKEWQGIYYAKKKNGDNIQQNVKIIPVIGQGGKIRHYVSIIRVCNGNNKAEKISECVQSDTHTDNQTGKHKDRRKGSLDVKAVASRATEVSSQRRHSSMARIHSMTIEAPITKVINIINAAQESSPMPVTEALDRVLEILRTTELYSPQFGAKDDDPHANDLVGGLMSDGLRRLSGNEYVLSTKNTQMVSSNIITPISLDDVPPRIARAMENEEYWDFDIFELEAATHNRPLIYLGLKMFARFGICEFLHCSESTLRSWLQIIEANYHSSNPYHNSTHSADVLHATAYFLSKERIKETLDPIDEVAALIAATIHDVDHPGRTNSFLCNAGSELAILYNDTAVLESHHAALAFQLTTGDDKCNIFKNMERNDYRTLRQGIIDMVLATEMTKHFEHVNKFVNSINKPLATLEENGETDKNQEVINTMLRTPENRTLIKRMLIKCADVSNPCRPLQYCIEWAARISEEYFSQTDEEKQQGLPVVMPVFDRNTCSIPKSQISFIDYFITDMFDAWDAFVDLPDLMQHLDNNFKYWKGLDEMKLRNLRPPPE
Chain of Dual 3',5'-cyclic-AMP and -GMP phosphodiesterase 11A (Q9HCR9 whole entry): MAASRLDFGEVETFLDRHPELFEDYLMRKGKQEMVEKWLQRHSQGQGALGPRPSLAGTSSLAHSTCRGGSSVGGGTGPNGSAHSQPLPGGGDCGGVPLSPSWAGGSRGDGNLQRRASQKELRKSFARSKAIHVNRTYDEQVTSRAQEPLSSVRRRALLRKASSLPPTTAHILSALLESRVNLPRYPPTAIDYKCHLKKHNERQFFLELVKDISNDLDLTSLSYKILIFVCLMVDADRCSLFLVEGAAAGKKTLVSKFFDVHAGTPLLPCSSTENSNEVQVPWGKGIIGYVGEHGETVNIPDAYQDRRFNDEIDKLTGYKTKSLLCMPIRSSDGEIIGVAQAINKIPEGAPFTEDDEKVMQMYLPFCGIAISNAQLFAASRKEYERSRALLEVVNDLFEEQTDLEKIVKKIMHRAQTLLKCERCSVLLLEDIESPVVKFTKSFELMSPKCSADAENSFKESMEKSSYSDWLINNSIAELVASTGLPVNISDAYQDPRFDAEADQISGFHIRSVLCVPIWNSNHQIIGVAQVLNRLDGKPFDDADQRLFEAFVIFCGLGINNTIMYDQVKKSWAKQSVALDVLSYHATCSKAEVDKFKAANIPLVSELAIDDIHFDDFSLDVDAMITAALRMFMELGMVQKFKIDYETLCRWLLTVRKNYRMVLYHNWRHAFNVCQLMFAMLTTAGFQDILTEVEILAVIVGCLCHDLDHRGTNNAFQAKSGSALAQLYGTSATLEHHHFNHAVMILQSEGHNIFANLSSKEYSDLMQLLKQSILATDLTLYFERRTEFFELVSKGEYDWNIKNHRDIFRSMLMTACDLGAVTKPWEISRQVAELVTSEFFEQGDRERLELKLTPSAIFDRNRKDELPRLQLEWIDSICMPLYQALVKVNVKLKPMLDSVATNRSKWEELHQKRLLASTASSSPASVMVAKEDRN

`COc1c(F)cc(C2CC(C(C)(C)C)=NN2c2ccc(C(=O)N3CCN(C)CC3)cc2)cc1F` (stereo not given): the IC50 (in general, the concentration needed to halve the response being measured) in data set [1] is more than 1 µM; in [2], more than 10 µM; in data set [3] it was more than 10 µM; in [4], more than 10 µM; in data set [5], more than 10 µM; in data set [6], more than 10 µM. The IC50 in data set [7], in data set [8] and in [9] was more than 10 µM in each case. Besides, in data set [10], the EC50 (commonly the concentration that produces a half-maximal response) is 6.7 µM. Also, the k el at 8 h in [11] is 8.33e-05 s⁻¹. For the same molecule, in [12], the AUC(0-inf) (in general, total exposure, with the tail of the curve extrapolated) was 16200 ng·h/mL. Moreover, the CL/F (commonly clearance divided by bioavailability, as obtained after extravascular dosing) in data set [13] is 3.09 mL/min. For the same molecule, the Activity entry in data set [14] and in data set [15] was “Non-Toxic” in each case.
